In ChEMBL document CHEMBL4680084, “New β-Lactam Derivatives Modulate Cell Adhesion and Signaling Mediated by RGD-Binding and Leukocyte Integrins” (J Med Chem, 2016):
pEC50, pIC50: −log10 of the molar value. Numbered stars: 1 amine (or outer) side, 2 acyl side, 3 side chain; on linkers, the order of the positions; unused ones are H or OH. Square brackets hold non-standard residues; d marks the D form. Peptide text beside a SMILES is read from it. * marks the point of attachment. X1 = O=C(Cc1ccc(N[*:1])cc1)[*:2]; NH(2-Me-phenyl) = Cc1ccccc1N*; CO = O=C([*:1])[*:2]

Assays:
[1] = test system: SK-MEL-24; test: Toxicity in human SK-MEL-24 cells assessed as induction of cell necrosis and/or apoptosis incubated for 3 hrs by annexin V-PE and 7-AAD staining based by flow cytometry; conditions: sk-mel-24, 3 h
How it was run: (§1)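 After 3 h incubation, cells resuspended in complete medium and stained with annexin V-PE/7-AAD reagent for 20 min at room temperature in the dark. Flow cytometry sorted cells into viable, early apoptotic and late apoptotic/necrotic populations.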

[2] = test system: MCF7; test: Toxicity in human MCF7 cells assessed as induction of cell necrosis and/or apoptosis incubated for 3 hrs by annexin V-PE and 7-AAD staining based by flow cytometry; conditions: mcf7, 3 h; how it was run: as §1
[3] = test system: HT-29; test: Toxicity in human HT-29 cells assessed as induction of cell necrosis and/or apoptosis incubated for 3 hrs by annexin V-PE and 7-AAD staining based by flow cytometry; conditions: ht-29, 3 h; how it was run: as §1
[4] = test system: K562; test: Toxicity in human K562 cells assessed as induction of cell necrosis and/or apoptosis incubated for 3 hrs by annexin V-PE and 7-AAD staining based by flow cytometry; conditions: k562, 3 h; how it was run: as §1
[5] = test system: HEL; test: Toxicity in human HEL cells assessed as induction of cell necrosis and/or apoptosis incubated for 3 hrs by annexin V-PE and 7-AAD staining based by flow cytometry; how it was run: as §1
[6] = molecular target: T1, Integrin alpha-L/beta-2 (LFA-1) (Homo sapiens, UniProt P05107+P20701); test: Antagonist activity at alphaLbeta2 in human Jurkat E6.1 cells assessed as reduction in cell adhesion to ICAM1 pre-incubated for 30 mins before ICAM1 and further incubated for 30 mins by […]; assay type: cell-based
How it was run: (§2)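 Jurkat E6.1 cells labelled with CellTracker green CMFDA (12.5 µM, 30 min, 37 °C), washed, then pre-incubated 30 min at 37 °C with compound or methanol. Plated at 500,000/well on VCAM-1 (α4β1) or ICAM-1 (αLβ2) coated wells (5 µg/mL) for 30 min at 37 °C. Cells lysed in 0.5% Triton X-100; fluorescence read Ex485/Em535. Quadruplicate, at least three repeats.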

[7] = molecular target: T2, Integrin alpha-V/beta-5 (Homo sapiens, UniProt P06756+P18084); test: Antagonist activity at alphaVbeta5 in human MCF7 cells assessed as reduction in cell adhesion to fibrinogen pre-incubated for 30 mins before fibrinogen and further incubated for 1 hr by nitrophenyl-N-acetyl-beta-D-glucosaminide substrate based chromogenic assay
How it was run: (§3)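 Compound or methanol vehicle pre-incubated with cells for 30 min at room temperature. Cells then plated on wells coated overnight at 4 °C with fibronectin 10 µg/mL (SK-MEL-24, K562, HT-29) or fibrinogen 10 µg/mL (MCF7, HEL). Seeding was 50,000 cells/well, or 100000 for HEL. Adhesion ran 1 h at room temperature. Wells washed with 1% BSA/PBS. Quadruplicate, at least three repeats.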

[8] = molecular target: T3, Integrin alpha-V/beta-6 (Homo sapiens, UniProt P06756+P18564); test: Agonist activity at alphaVbeta6 in human HT-29 cells assessed as increase in cell adhesion to fibronectin pre-incubated for 30 mins before fibronectin and further incubated for 1 hr by nitrophenyl-N-acetyl-beta-D-glucosaminide substrate based chromogenic assay
How it was run: as §3, with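 “BSA/PBS. Adherent cells read by hexosaminidase substrate, absorbance 405 nm.” for “BSA/PBS.”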

[9] = molecular target: T3, Integrin alpha-V/beta-6; test: Antagonist activity at alphaVbeta6 in human HT-29 cells assessed as reduction in cell adhesion to fibronectin pre-incubated for 30 mins before fibronectin and further incubated for 1 hr by nitrophenyl-N-acetyl-beta-D-glucosaminide substrate based chromogenic assay; how it was run: as §3
[10] = molecular target: T4, Integrin alpha-5/beta-1 (Homo sapiens, UniProt P05556+P08648); test: Agonist activity at alpha5beta1 in human K562 cells assessed as increase in cell adhesion to fibronectin pre-incubated for 30 mins before fibronectin and further incubated for 1 hr by nitrophenyl-N-acetyl-beta-D-glucosaminide substrate based chromogenic assay
How it was run: as §3, with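 “BSA/PBS. Adherent cells read by hexosaminidase substrate, absorbance 405 nm.” for “BSA/PBS.”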

[11] = molecular target: T4, Integrin alpha-5/beta-1; test: Antagonist activity at alpha5beta1 in human K562 cells assessed as reduction in cell adhesion to fibronectin pre-incubated for 30 mins before fibronectin and further incubated for 1 hr by nitrophenyl-N-acetyl-beta-D-glucosaminide substrate based chromogenic assay
How it was run: as §3, with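 “BSA/PBS. Adherent cells read by hexosaminidase substrate, absorbance 405 nm.” for “BSA/PBS.”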

[12] = molecular target: T5, Integrin alpha-IIb/beta-3 (Homo sapiens, UniProt P05106+P08514); test: Agonist activity at alpha2bbeta3 in human HEL cells assessed as increase in cell adhesion to fibrinogen pre-incubated for 30 mins before fibrinogen and further incubated for 1 hr by nitrophenyl-N-acetyl-beta-D-glucosaminide substrate based chromogenic assay; how it was run: as §3
[13] = molecular target: T5, Integrin alpha-IIb/beta-3; test: Antagonist activity at alpha2bbeta3 in human HEL cells assessed as reduction in cell adhesion to fibrinogen pre-incubated for 30 mins before fibrinogen and further incubated for 1 hr by nitrophenyl-N-acetyl-beta-D-glucosaminide substrate based chromogenic assay; how it was run: as §3
[14] = molecular target: T6, Integrin alpha-V/beta-3 (Homo sapiens, UniProt P05106+P06756); test: Agonist activity at alphaVbeta3 in human SK-MEL-24 cells assessed as increase in cell adhesion to fibronectin pre-incubated for 30 mins before fibronectin and further incubated for 1 hr by nitrophenyl-N-acetyl-beta-D-glucosaminide substrate based chromogenic assay
How it was run: as §3, with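 “BSA/PBS. Adherent cells read by hexosaminidase substrate, absorbance 405 nm.” for “BSA/PBS.”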

[15] = molecular target: T6, Integrin alpha-V/beta-3; test: Antagonist activity at alphaVbeta3 in human SK-MEL-24 cells assessed as reduction in cell adhesion to fibronectin pre-incubated for 30 mins before fibronectin and further incubated for 1 hr by nitrophenyl-N-acetyl-beta-D-glucosaminide substrate based chromogenic assay; how it was run: as §3
[16] = molecular target: T2, Integrin alpha-V/beta-5; test: Agonist activity at alphaVbeta5 in human MCF7 cells assessed as increase in cell adhesion to fibrinogen pre-incubated for 30 mins before fibrinogen and further incubated for 1 hr by nitrophenyl-N-acetyl-beta-D-glucosaminide substrate based chromogenic assay
How it was run: as §3, with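 “BSA/PBS. Adherent cells read by hexosaminidase substrate, absorbance 405 nm.” for “BSA/PBS.”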

[17] = molecular target: T7, Integrin alpha-4/beta-1 (Homo sapiens, UniProt P05556+P13612); test: Agonist activity at alpha4beta1 in human Jurkat E6.1 cells assessed as increase in cell adhesion to VCAM1 pre-incubated for 30 mins before VCAM1 and further incubated for 30 mins by […]; assay type: cell-based; how it was run: as §2
[18] = molecular target: T7, Integrin alpha-4/beta-1; test: Antagonist activity at alpha4beta1 in human Jurkat E6.1 cells assessed as reduction in cell adhesion to VCAM1 pre-incubated for 30 mins before VCAM1 and further incubated for 30 mins by […]; assay type: cell-based
[19] = molecular target: T1, Integrin alpha-L/beta-2 (LFA-1); test: Agonist activity at alphaLbeta2 in human Jurkat E6.1 cells assessed as increase in cell adhesion to ICAM1 pre-incubated for 30 mins before ICAM1 and further incubated for 30 mins by […]; assay type: cell-based; how it was run: as §2
[20] = molecular target: T5, Integrin alpha-IIb/beta-3; test: Inhibition of fibrinogen binding to alpha2bbeta3 isolated from human HEL cells incubated for 1 hr by […] competitive solid-phase binding assay
[21] = molecular target: T4, Integrin alpha-5/beta-1; test: Inhibition of fibronectin binding to alpha5beta1 isolated from human K562 cells incubated for 1 hr by […] competitive solid-phase binding assay; assay type: tissue-based
How it was run: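 Plates coated overnight at 4 °C in carbonate buffer pH 9.6 with fibronectin 0.5 µg/mL (αvβ3, αvβ6, α5β1), fibrinogen 10 µg/mL (αIIbβ3, αvβ5) or ICAM-1 (αLβ2). Blocked 1 h in buffer containing Ca/Mg/Mn 1 mM each and 1% BSA. Purified integrin (3–10 µg/mL) incubated with compound (10⁻⁴–10⁻¹⁰ M) 1 h at room temperature. Bound integrin detected with primary antibody then AlexaFluor488 secondary, Ex485/Em535. Duplicate, at least three repeats.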

[22] = molecular target: T6, Integrin alpha-V/beta-3; test: Inhibition of fibronectin binding to human recombinant alphaVbeta3 expressed in HEK293 cells incubated for 1 hr by […] competitive solid-phase binding assay; assay type: cell-based
[23] = molecular target: T2, Integrin alpha-V/beta-5; test: Inhibition of fibrinogen binding to alphaVbeta5 isolated form human mCf7 cells incubated for 1 hr by […] competitive solid-phase binding assay
[24] = molecular target: T3, Integrin alpha-V/beta-6; test: Inhibition of fibronectin binding to alphaVbeta6 isolated form human HT-29 cells incubated for 1 hr by […] competitive solid-phase binding assay; assay type: tissue-based
[25] = molecular target: T7, Integrin alpha-4/beta-1; test: Inhibition of fibronectin binding to […] isolated from human Jurkat E6.1 cells incubated for 1 hr by scintillation-proximity assay based competitive solid-phase binding assay; assay type: tissue-based

pIC50 [6]	pIC50 [7]	pEC50 [8]	pIC50 [9]	pIC50 [11]	pEC50 [12]	pIC50 [13]	pIC50 [15]	Compound	Activity [1]	Activity [2]	Activity [3]	Activity [4]	Activity [5]	pEC50 [14]	pEC50 [16]	pEC50 [17]	pIC50 [18]	pEC50 [19]	further results
9.08	–	–	–	–	–	–	–	Cc1ccccc1NC(=O)Nc1ccc(CC(=O)N[C@@H](CC(C)C)C(=O)N[C@@H](CC(=O)O)C(=O)N[C@H](C(=O)N2CCC[C@H]2C(=O)O)C(C)C)cc1 ({NH(2-Me-phenyl)-CO}-[X1]LDVP-OH)	Non-Toxic	Non-Toxic	Non-Toxic	Non-Toxic	Non-Toxic	–	–	–	–	–	–
–	5.64	< 5.30	< 5.30	< 5.30	< 5.30	< 5.30	–	Ac-DRLDS-OH	Non-Toxic	Non-Toxic	Non-Toxic	Non-Toxic	Non-Toxic	–	–	–	–	–	pEC50 [10]: < 5.30
< 5.30	< 5.30	< 5.30	< 5.30	6.38	< 5.30	< 5.30	< 5.30	O=C(O)CC1CC(=O)N1C(=O)NCc1ccccc1 (stereo not drawn)	Non-Toxic	Non-Toxic	Non-Toxic	Non-Toxic	Non-Toxic	< 5.30	< 5.30	< 5.30	< 5.30	< 5.30	–
–	–	–	–	–	–	–	–	CC(C)[C@@H]1NC(=O)[C@@H](Cc2ccccc2)NC(=O)[C@H](CC(=O)O)NC(=O)CNC(=O)[C@H](CCCN=C(N)N)NC1=O [CYCLORGDFV]	Non-Toxic	Non-Toxic	Non-Toxic	Non-Toxic	Non-Toxic	–	–	–	–	–	–
–	7.47	< 5.30	< 5.30	9.21	< 5.30	< 5.30	6.03	H-GRGDTP-OH	Non-Toxic	Non-Toxic	Non-Toxic	Non-Toxic	Non-Toxic	–	–	–	–	–	–
–	–	–	–	–	–	–	–	CCCCS(=O)(=O)N[C@@H](Cc1ccc(OCCCCC2CCNCC2)cc1)C(=O)O [TIROFIBAN]	Non-Toxic	Non-Toxic	Non-Toxic	Non-Toxic	Non-Toxic	–	–	–	–	–	–
5.79	–	< 5.30	< 5.30	–	6.51	–	7.39	O=C(O)CC1CC(=O)N1 (stereo not drawn)	Non-Toxic	Non-Toxic	Non-Toxic	Non-Toxic	Non-Toxic	–	6.42	< 5.30	< 5.30	–	pIC50 [20]: 6.58; pIC50 [21]: < 6.00; pEC50 [10]: 5.99; pIC50 [22]: 8.72; pIC50 [23]: 8.62; pIC50 [24]: < 6.00; pIC50 [25]: < 6.00

Compound	pIC50 [6]	pIC50 [7]	pEC50 [8]	pIC50 [9]	pIC50 [11]	pEC50 [12]	pIC50 [13]	pIC50 [15]	Activity [1]	Activity [2]	Activity [3]	Activity [4]	Activity [5]	pEC50 [14]	pEC50 [16]	pEC50 [17]	pIC50 [18]	pEC50 [19]	further results
Nc1ccc(CNC(=O)N2C(=O)CC2CC(=O)NCCC(=O)O)cc1.O=C(O)C(F)(F)F (stereo not drawn)	< 5.30	< 5.30	< 5.30	< 5.30	5.98	< 5.30	< 5.30	< 5.30	Non-Toxic	Non-Toxic	Non-Toxic	Non-Toxic	Non-Toxic	< 5.30	< 5.30	< 5.30	< 5.30	< 5.30	–
NCc1ccc(NC(=O)N2C(=O)C[C@H]2C(=O)O)cc1.O=C(O)C(F)(F)F	< 5.30	< 5.30	< 5.30	< 5.30	–	< 5.30	< 5.30	< 5.30	Non-Toxic	Non-Toxic	Non-Toxic	Non-Toxic	Non-Toxic	< 5.30	< 5.30	< 5.30	< 5.30	< 5.30	–
